# Measurements of several laboratories.
# Lines come from different studies, so protocols differ. pIC50: −log10 of the molar value.
# Cell line: Vero
# Effect on: cell growth or viability
Compound,method,time,pIC50
NNC(=O)c1ccc(NC(=O)Cn2c(=O)c3cc(I)ccc3n(Cc3ccccc3)c2=O)cc1,,,4.28
COc1ccc(NC(=O)C2=C(C)NC(C)=C(C(=O)Nc3ccc(OC)cc3OC)C2c2ccco2)c(OC)c1,MTT,,4.29
Clc1ccc(-c2nnc(Nc3ccc(C4=NNC(c5ccccc5)C4)cc3)c3ccccc23)cc1 (stereo not shown),,,5.32
COC(=O)c1ccc(NC(=O)Cn2c(=O)c3cc(I)ccc3n(Cc3ccccc3)c2=O)cc1,,,4.30
O=c1nc(-c2ccc(Nc3nnc(-c4ccc(Cl)cc4)c4ccccc34)cc2)cc(-c2ccccc2)[nH]1,,,5.40
COc1cc(NC(=O)C2=C(C)NC(C)=C(C(=O)Nc3cc(OC)c(Cl)cc3OC)C2c2ccc(Cl)cc2)c(OC)cc1Cl,MTT,,4.56
Cc1ccc2c(-c3cc4c(CNCc5cccnc5)cnc(C)c4o3)cc(=O)oc2c1C,MTT,72 h,4.01
CNC(=O)c1ccc(NC(=O)Cn2c(=O)c3cc(I)ccc3n(Cc3ccccc3)c2=O)cc1,,,4.33
CS(=O)(=O)CCNCc1ccc(-c2ccc3ncnc(Nc4ccc(OCc5cccc(F)c5)c(Cl)c4)c3c2)o1,MTT,,4.76
S=c1nc(-c2ccc(Nc3nnc(-c4ccc(Cl)cc4)c4ccccc34)cc2)cc(-c2ccccc2)[nH]1,,,5.39
COc1ccc(NC(=O)C2=C(C)NC(C)=C(C(=O)Nc3cc(OC)c(Cl)cc3OC)C2c2ccc(O)cc2)c(OC)c1 (stereo not shown),MTT,,4.22
O=c1nc(-c2ccc(Nc3nnc(-c4ccc(Cl)cc4)c4ccccc34)cc2)cc(-c2ccc(Cl)cc2)[nH]1,,,5.52
Cc1ncc(CN2CCN(Cc3ccccn3)CC2)c2cc(C(=O)c3ccc4c(c3)OCCO4)oc12,MTT,72 h,4.30
COc1cc(NC(=O)C2=C(C)NC(C)=C(C(=O)Nc3cc(OC)c(Cl)cc3OC)C2c2cccc(Cl)c2)c(OC)cc1Cl,MTT,,4.55
Clc1ccc(-c2nnc(Nc3ccc(C4=NNC(c5ccc(Cl)cc5)C4)cc3)c3ccccc23)cc1 (stereo not shown),,,5.37
Cc1cc(C)n(-c2ccc(NC(=O)Cn3c(=O)c4cc(I)ccc4n(Cc4ccccc4)c3=O)cc2)n1,,,4.34
COc1ccc(NC(=O)C2=C(C)NC(C)=C(C(=O)Nc3ccc(OC)cc3OC)C2c2ccc(Cl)cc2)c(OC)c1,MTT,,4.12
C=CC(=O)Nc1cc(Nc2nccc(-c3cn(C)c4ccccc34)n2)c(OC)cc1N(C)CCN(C)C,MTT,72 h,3.74
OC(Cn1cncn1)(Cn1cncn1)c1ccc(F)cc1F,MTT,24 h,3.76
